RGS4 block: inhibitors of human RGS4. P49798. HEK293 M3R/RGS4 inducible, Fluo-4 calcium flux; hits give high values; triggered by carbachol at its EC20. B-score at 10 µM. 310,000 compounds, 0.45% hits;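 active means B-score, a plate-corrected calcium signal, over three deviations above library mean, with baseline fluorescence within five deviations of library mean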;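 further: RGS4 expression induced by doxycycline in cells with stable M3 receptor; B-score is computed from the integrated fluorescence ratio over baseline after carbachol; higher B-score means a larger calcium signal and so more RGS4 inhibition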
Target sequence (P49798 whole entry, looked up): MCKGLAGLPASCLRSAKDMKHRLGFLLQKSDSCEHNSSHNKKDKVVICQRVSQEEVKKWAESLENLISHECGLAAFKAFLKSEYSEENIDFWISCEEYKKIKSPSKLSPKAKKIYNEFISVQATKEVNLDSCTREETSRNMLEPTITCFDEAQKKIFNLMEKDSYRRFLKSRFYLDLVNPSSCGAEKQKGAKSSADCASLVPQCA
RGS4 pot: RGS4 potentiation or activation | HEK293 M3R/inducible RGS4, carbachol calcium flux Fluo4; hits give low values | B-score at 10 µM | 310,000 compounds, 0.92% hits;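 active means B-score of the integrated calcium signal more than 4 SD below the library mean, with starting fluorescence not abnormally high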;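 further: negative B-score means reduced calcium response which marks RGS4 activation or potentiation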
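Also added: carbachol at ECmax as muscarinic agonist stimulus; Assay system: HEK293 cells with stable M3R and inducible RGS4; Timing: overnight RGS4 induction, 30 min dye load 37 °C, 20 min compound RT; Measured by: Fluo4-AM (2 µM) calcium-flux fluorescence, kinetic read.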
MrgX1 ag: human MrgX1 receptor agonism, primary screen. MrgX1-HEK293 cells, Fluo-4 calcium fluorescence, agonist mode; hits give high values. B-score at 10 µM. 310,000 compounds, 0.44% hits. AID 588627;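 active means calcium response B-score plate-corrected fluorescence ratio at least 3 library SD, with starting fluorescence B-score inside 5 SD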
Target sequence (Q96LB2 whole entry, looked up): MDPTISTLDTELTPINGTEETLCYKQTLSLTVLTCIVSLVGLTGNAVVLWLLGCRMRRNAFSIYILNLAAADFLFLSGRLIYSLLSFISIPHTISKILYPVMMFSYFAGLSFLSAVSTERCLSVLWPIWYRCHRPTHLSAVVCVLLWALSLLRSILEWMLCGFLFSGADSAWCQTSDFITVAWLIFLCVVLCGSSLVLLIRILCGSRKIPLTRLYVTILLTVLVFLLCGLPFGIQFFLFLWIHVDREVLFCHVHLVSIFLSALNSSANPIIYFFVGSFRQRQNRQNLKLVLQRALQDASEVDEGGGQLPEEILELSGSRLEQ
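Material: MrgX1-expressing HEK293 cells / Dosing: compound as first of three additions / Incubation: overnight seeding, then 1 h dark dye loading / Signal: Fluo-4 NW calcium fluorescence / Evaluation: B-scored fluorescence response ratio / Benchmarks: positive and negative control wells on each plate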
MrgX1 allo act: allosterically activates human MrgX1 receptor signaling; Q96LB2; MrgX1-HEK293, Fluo-4 calcium flux, FDSS; hits give high values; B-score at 10 µM; 310,000 compounds, 0.63% hits; AID 588675;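 active means plate-corrected calcium response at least 3 library SD above typical, normal starting fluorescence, not activating the receptor alone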;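 further: compound read alongside a low EC10 to EC30 dose of BAM8-22 agonist; peak minus trough fluorescence over baseline measured at the second addition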
MrgX1 antag: human MrgX1 receptor antagonism, primary screen; AID 588676; 310,000 compounds, 1.3% hits; B-score at 10 µM; MRGX1-HEK293 calcium flux, Fluo-4, BAM8-22 antagonism; hits give low values;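 active means calcium-response B-score plate-corrected more than 3 library SD below zero, starting fluorescence within 5 deviations, no agonist response on first addition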;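 further: peak minus trough fluorescence over baseline after final BAM8-22 challenge near maximal dose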
MrgX1 ant reconf: confirmation of human MrgX1 receptor antagonists; shares compounds with MrgX1 antag; MrgX1-HEK293, BAM8-22 calcium flux, Fluo-4; hits give low values; remaining BAM8-22 calcium response % of control (hits give low values), % at 10 µM; 2,300 compounds, 19% hits; AID 602420;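 active means remaining agonist calcium response no higher than 100% minus 3 SD of agonist-only control wells, with starting fluorescence near control levels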;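 further: agonist BAM8-22 given at a near maximal EC90 to ECmax level; peak minus minimum fluorescence divided by baseline after agonist addition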
HEK293 Ca flux: MrgX1 antagonist counter-screen hit in parental HEK293 cells. shares compounds with MrgX1 antag. Fluo-4 calcium fluorescence, FDSS. fluorescence ratio F(max-min)/F0 at 10 µM. 4,000 compounds, 2% hits. AID 624111;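 active means duplicate-averaged calcium fluorescence ratio at least three times the standard deviation of buffer wells, a nonspecific response in parental cells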
HEK293 Ca counter: MrgX1 allosteric activator counter-screen hit in parental HEK293 cells; shares compounds with MrgX1 antag; parental HEK293 calcium flux, Fluo-4 fluorescence ratio; hits give high values; fluorescence ratio F(max-min)/F0 at 10 µM; 4,000 compounds, 0.4% hits;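 active means calcium fluorescence ratio, averaged over duplicates, at least 3 SD of the buffer-well ratio, meaning a nonspecific response in receptor-free cells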;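 further: untransfected parental HEK293 lacking MrgX1 used as counterscreen for MrgX1 allosteric activators; fluorescence change taken during the second addition on a kinetic imager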
HEK293 Ca cntr2: activity in parental HEK293 cells lacking MrgX1 receptor; Fluo-4 calcium fluorescence (FDSS); hits give high values; fluorescence ratio F(max-min)/F0 at 10 µM; 4,000 compounds, 8.7% hits; shares compounds with MrgX1 antag;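 active means calcium fluorescence ratio at least three times the spread of buffer wells, meaning a non-specific response in parental cells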
An asterisk follows results filed as active; i = inactive; x = not tested or not shown. Rows were chosen to be rich in hits. Some 3.5% of all compounds tested hit in one or more screens of this group.

SMILES | RGS4 block | RGS4 pot | MrgX1 ag | MrgX1 allo act | MrgX1 antag | MrgX1 ant reconf | HEK293 Ca flux | HEK293 Ca counter | HEK293 Ca cntr2
COc1ccc(NC(=O)c2cccnc2N2CCCC2)cc1 | i | i | i | i | -8.59* | i | i | i | 46.6*
O=C(Cc1c(O)c2ccccc2[nH]c1=O)NC1CCCCCC1 | i | i | i | i | i | x | x | x | x
Cc1ccc(C(C)(O)CS(=O)(=O)Cc2ccccc2)cc1 (stereo not drawn) | i | i | i | i | i | x | x | x | x
COC(=O)CC1COc2ccccc2N1C(=O)c1ccc(OC)cc1 (stereo not drawn) | i | i | i | i | i | x | x | x | x
CCN(Cc1ccc(NC(C)=O)cc1)CC1CCCN(CCc2cccc(F)c2)C1 (stereo not drawn) | i | i | i | i | i | x | x | x | x
CCCCn1c(SCC(=O)Nc2cc(C)on2)nc2c1c(=O)n(C)c(=O)n2C | i | i | i | i | i | x | x | x | x
COc1cccc(-c2nnc(SCC(=O)NCc3ccc4c(c3)OCO4)n2Cc2ccco2)c1 | i | i | i | i | i | x | x | x | x
COC(=O)NCN1C(=O)C2C3C=CC(C3)C2C1=O (stereo not drawn) | i | i | i | i | i | x | x | x | x
COc1cc(C#N)c(NC(=O)CN2CCC(C(N)=O)CC2)cc1OC | i | i | i | i | i | x | x | x | x
CC1CCC(C(C)C)C(OC(=O)CSc2nnc(N)s2)C1 (stereo not drawn) | i | i | i | i | i | x | x | x | x
CCn1cc(CN2CCc3c([nH]c4ccccc34)C2c2cccc(OC)c2OC)c(C)n1 (stereo not drawn) | i | i | i | i | -5.4* | i | i | i | i
CN(C)c1cc(-c2ccc([N+](=O)[O-])cc2)oc(=O)c1Cl | i | i | i | i | i | x | x | x | x
Cc1ccc(SCCNS(=O)(=O)c2ccc(F)cc2)cc1 | i | i | i | i | i | x | x | x | x
Cc1ccc2c(Cl)c(C(=O)NCC3CCCO3)sc2c1 (stereo not drawn) | i | i | i | i | -4.56* | i | i | i | i
CCCSCC(=O)Nc1ncc2c(n1)-c1ccccc1CC2 | i | i | i | i | -4.66* | 75.4%* | i | i | i
O=C(CCC(=O)N1CCN(Cc2ccc(F)cc2)CC1)Nc1nnc(C(F)(F)F)s1 | i | i | i | i | i | x | x | x | x
O=C(O)Cn1c2c(c3ccccc31)CSc1ccc(Cl)cc1-2 | i | i | i | i | i | x | x | x | x
COc1cccc(OC)c1NC(=O)CN(C)S(=O)(=O)c1ccc2c(c1)OCCO2 | i | i | i | i | i | x | x | x | x
CC(C)(C)C(=O)Nc1sc2c(c1C#N)CCN(Cc1ccccc1)C2 | i | i | i | i | -5.13* | i | i | i | i
COc1ccc(C(O)C(CN2CCOCC2)c2ccccc2)cc1F (stereo not drawn) | i | i | i | i | -5.56* | i | i | i | i
COc1ccccc1N1CCN(C(=O)C(F)F)CC1 | i | i | i | i | -6.82* | i | i | i | i
Oc1c(Br)cc(Br)cc1C=Nc1cccc2ncccc12 | i | i | i | i | -7.06* | 82.6%* | i | i | i
CCN1C(=O)C(CC(=O)NCc2ccc(Cl)cc2)N(CC)C1=O (stereo not drawn) | i | i | i | i | -5.09* | i | i | i | i
